The results in this text go back to ChEMBL document CHEMBL1166007, “Anti-AIDS agents 82: synthesis of seco-(3'R,4'R)-3',4'-di-O-(S)-camphanoyl-(+)-cis-khellactone (DCK) derivatives as novel anti-HIV agents” (Bioorg Med Chem, 2010).

One data set deals with MT2. Kind of data set: Cytotoxicity against human MT2 cells after 6 days by XTT assay. The format is cell-based. The settings on record: MT2, 144 h. (In general: Formazan colour is commonly taken as a measure of viable cells.)
Data set [1] is described as follows: Therapeutic index, ratio of IC50 for human MT2 cells to EC50 for HIV1 3B infected in human MT2 cells. The format is cell-based. The settings on record: read-out: Ratio IC50/EC50.
Data set [2] relates to Human immunodeficiency virus 1. In words: Antiviral activity against HIV1 3B infected in human MT2 cells assessed as inhibition of viral p24 antigen production after 6 days by ELISA. The class given is functional, organism-based. The note with it: Human immunodeficiency virus 1, 3B, MT2, 144 h. Summed up:
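Human T-cell MT-2 line kept with L-glutamine at 37 °C and 5% CO2. Compounds were dissolved in DMSO and screened at final 100, 20, 4 and 0.8 μg/mL, with a highest tested concentration of 20 μM. Medium was changed on days 1 and 4. Supernatant p24 was measured by antigen capture on day 6.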
For orientation: An ELISA detects its analyte on a solid surface through an enzyme-linked reagent.

In data set [3] the test system is Human immunodeficiency virus 1. In words: Antiviral activity against HIV1 3B infected in […] assessed as inhibition of viral p24 antigen production at 20 uM after 6 days by ELISA. The class given is functional, organism-based. Summed up:
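Human T-cell MT-2 line kept with L-glutamine at 37 °C and 5% CO2. Compounds were dissolved in DMSO and screened at final 100, 20, 4 and 0.8 μg/mL, with a highest tested concentration of 20 μM. Wells received […] at 3 × 10^5 cells/mL plus HIV-1 IIIB inoculum of 125 TCID50. Medium was changed on days 1 and 4. Supernatant p24 was measured by antigen capture on day 6.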

Data set [4] concerns Human immunodeficiency virus 1. Kind of data set: Antiviral activity against HIV1 NL4-3 infected in human MT4 cells assessed as inhibition of viral p24 antigen production after 4 days by ELISA. The class given is functional, organism-based. The note with it: Human immunodeficiency virus 1, NL4-3, MT4, 96 h. In a few lines:
(§1)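 HIV-1 NL4-3 or RTMDR (multi-RT inhibitor-resistant) virus infected MT-4 cells at MOI 0.001 in 96-well culture. On day 4 post-infection, culture supernatants were collected and p24 was measured by ELISA. TI = IC50/EC50. Values are averages of at least three separate experiments. Top tested concentration 20 μM.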

In data set [5] the test system is Human immunodeficiency virus. Kind of data set: Antiviral activity against multi-RT inhibitor-resistant HIV infected in human MT4 cells assessed as inhibition of viral p24 antigen production after 4 days by ELISA. The settings on record: Human immunodeficiency virus 1, MT4, 96 h. The class given is functional, organism-based. Summed up:
as §1

For a further data set, the system named is MT4. Kind of data set: Cytotoxicity against human MT4 cells after 4 days by XTT assay. The class given is cell-based. The note with it: MT4, 96 h.
Data set [6] can be described thus: Therapeutic index, ratio of IC50 for human MT4 cells to EC50 for HIV1 NL4-3 infected in human MT4 cells. The settings on record: read-out: Ratio IC50/EC50. The class given is cell-based. In a few lines: as §1
The nature of data set [7]: Therapeutic index, ratio of IC50 for human MT4 cells to EC50 for multi-RT inhibitor-resistant HIV infected in human MT4 cells. The class given is cell-based. The settings on record: read-out: Ratio IC50/EC50. Summed up: as §1

The structures appear in SMILES notation. pEC50, pIC50: −log10 of the molar value. Active and inactive are the calls of the source. No cut-off for these calls is given here. Some results are limits rather than exact numbers.

One may read the pIC50 as the negative decadic logarithm of the IC50, by convention in mol/L. Read a low pIC50 as a large IC50. As usually defined, the pEC50 is the negative decadic logarithm of the EC50, by convention in mol/L. Compound `CCOc1c(C(C)=O)ccc2c1[C@@H](OC(=O)[C@@]13CC[C@@](C)(C(=O)O1)C3(C)C)[C@@H](OC(=O)[C@@]13CC[C@@](C)(C(=O)O1)C3(C)C)C(C)(C)O2` showed a negative-log IC50 (pIC50) in the data set with MT2 of 4.40. The selectivity ratio in data set [1] stood at 208. In addition, the pEC50 in data set [2] is 6.72.

Compound `CC(=O)c1ccc2c(c1C)[C@@H](OC(=O)[C@@]13CC[C@@](C)(C(=O)O1)C3(C)C)[C@@H](OC(=O)[C@@]13CC[C@@](C)(C(=O)O1)C3(C)C)C(C)(C)O2` showed a negative logarithm of the IC50 (pIC50) in the data set with MT2 of 4.40. Besides, the inhibition entry in [3] is “inactive”.

For `Cc1cc(=O)oc2cc(OC(C)(C)[C@@H](COC(=O)[C@@]34CC[C@@](C)(C(=O)O3)C4(C)C)OC(=O)[C@@]34CC[C@@](C)(C(=O)O3)C4(C)C)ccc12`, the pIC50 in the data set on MT2 was 4.41; with MT4, 4.70. The pEC50 in [4] is less than 4.70; in [5], 4.70. The inhibition entry in data set [3] is “inactive”.

For the compound `COC(=O)COc1ccc2c(C)cc(=O)oc2c1COC(=O)[C@@]12CC[C@@](C)(C(=O)O1)C2(C)C`, the pEC50 in [4] is less than 4.35. The pIC50 with MT4 is 4.26. In addition, in data set [6], the selectivity ratio came to 1.22.

For the compound `COc1ccc2c(C)cc(=O)oc2c1COC(=O)[C@@]12CC[C@@](C)(C(=O)O1)C2(C)C`, the pEC50 in [4] was less than 4.44. The negative-log IC50 (pIC50) in the data set with MT4 was 4.20. Further, the selectivity ratio in data set [6] came out at 1.71.

In the data set on MT2, `Cc1cc(=O)oc2c3c(ccc12)OC(C)(C)[C@H](OC(=O)[C@@]12CC[C@@](C)(C(=O)O1)C2(C)C)[C@@H]3OC(=O)[C@@]12CC[C@@](C)(C(=O)O1)C2(C)C` had a pIC50 of 4.41. The selectivity ratio in data set [1] was 301. Moreover, the pEC50 in data set [2] was 6.90.

Consider `Cc1cc(=O)oc2c(CNC(=O)[C@@]34CC[C@@](C)(C(=O)O3)C4(C)C)c(OC(C)C)ccc12`, for which the pEC50 in data set [4] was less than 4.60. The compound further had a pIC50 in the data set on MT4 of 4.60. In addition, the selectivity ratio in [6] was 1.

Consider `Cc1cc(=O)oc2c([C@H](C)OC(=O)[C@@]34CC[C@@](C)(C(=O)O3)C4(C)C)c(OC(C)C)ccc12`, for which the pIC50 in the data set on MT2 was 4.25; with MT4, 4.70. Also, the results for the pEC50 in [4] and in [5] were less than 4.70 and 4.70, respectively. Also, in data set [3], the inhibition result was “inactive”.

Turning to `Cc1cc(=O)oc2c([C@H](COC(=O)[C@@]34CC[C@@](C)(C(=O)O3)C4(C)C)OC(=O)[C@@]34CC[C@@](C)(C(=O)O3)C4(C)C)c(OC(C)C)ccc12`, the pIC50 is 4.41 in the data set with MT2 and 4.70 with MT4. Also, the pEC50 in [4] is less than 4.70; in data set [5], 4.70. The inhibition result in data set [3] is “inactive”.

Turning to `Cc1cc(=O)oc2c(CSC(=O)[C@@]34CC[C@@](C)(C(=O)O3)C4(C)C)c(OC(C)C)ccc12`, the pEC50 in [4] was 5.33. Further, the pIC50 with MT4 is 4.25. Moreover, the selectivity ratio in data set [6] was determined as 12.

Consider `Cc1cn([C@H]2CC(N=[N+]=[N-])[C@@H](CO)O2)c(=O)[nH]c1=O` (single isomer, unassigned) [ZIDOVUDINE], for which the pEC50 in data set [2] was 7.36.

As for `Cc1cc(=O)oc2c(CN(C)C(=O)[C@@]34CC[C@@](C)(C(=O)O3)C4(C)C)c(OC(C)C)ccc12`, the negative-log EC50 (pEC50) in data set [4] is 5.25. This compound also had a negative-log IC50 (pIC50) in the data set on MT4 of 4.25. Also, in data set [6], the selectivity ratio amounted to 8.

In the case of `CCc1cc(=O)c2ccc3c(c2o1)[C@@H](OC(=O)[C@@]12CC[C@@](C)(C(=O)O1)C2(C)C)[C@@H](OC(=O)[C@@]12CC[C@@](C)(C(=O)O1)C2(C)C)C(C)(C)O3`, the pEC50 in data set [4] was 7.10; in data set [5], 6.88. The same compound gave a pIC50 in the data set with MT4 of 5.03. The selectivity ratio in data set [7] turned out to be 69.9.

Turning to `COc1ccc(N(Cc2c(OC(C)C)ccc3c(C)cc(=O)oc23)C(=O)[C@@]23CC[C@@](C)(C(=O)O2)C3(C)C)cc1`, the pEC50 in [4] was 5.33. In the data set with MT4, this compound had a pIC50 of 4.46. Further, the selectivity ratio in data set [6] was determined as 15.

Take `CCOc1ccc2c(C)cc(=O)oc2c1COC(=O)[C@@]12CC[C@@](C)(C(=O)O1)C2(C)C`: in [4], the negative logarithm of the EC50 (pEC50) was less than 4.49. The compound further gave a pIC50 in the data set with MT4 of 4.22. The selectivity ratio in data set [6] was determined as 1.87.
